Results on 4 compounds are retold here after PubChem BioAssay AID2434 (Vanderbilt High Throughput Screening Facility, 2010).

Activity calls are given as the source filed them.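 The calls were made as follows: active = an acetylcholine EC50 could be fitted from its dose curve with compound present at 10 µM; inactive = the rest.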

Muscarinic acetylcholine receptor M1 (Rattus norvegicus), sequence (P08482 whole entry, looked up): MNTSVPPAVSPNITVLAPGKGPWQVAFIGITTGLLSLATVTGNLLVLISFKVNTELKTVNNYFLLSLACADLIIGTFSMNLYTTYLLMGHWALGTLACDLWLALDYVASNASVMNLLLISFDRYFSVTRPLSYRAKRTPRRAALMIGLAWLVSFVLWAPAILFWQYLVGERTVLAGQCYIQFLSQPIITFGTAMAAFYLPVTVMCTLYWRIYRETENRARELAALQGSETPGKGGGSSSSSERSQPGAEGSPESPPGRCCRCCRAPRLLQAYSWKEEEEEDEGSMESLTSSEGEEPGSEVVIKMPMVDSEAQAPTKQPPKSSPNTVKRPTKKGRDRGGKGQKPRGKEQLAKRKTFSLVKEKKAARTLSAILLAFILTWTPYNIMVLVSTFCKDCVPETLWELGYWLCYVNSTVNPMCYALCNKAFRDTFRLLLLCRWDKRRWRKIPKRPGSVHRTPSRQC

The test has as its target Muscarinic acetylcholine receptor M1 (Rattus norvegicus) (UniProt P08482). As to the kind of experiment: M1 acetylcholine potency enhancement by modulators – cell-based, ACh fold-shift, calcium, CHO-K1, mechanism study (AID 2434). The settings on record: CHO-K1 rat M1, Fluo-4 calcium. Summed up: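 Also added: acetylcholine concentration-response curve, eight concentrations; material: rat M1-expressing CHO-K1 cells, Fluo-4 loaded; signal: Fluo-4 calcium signal; buffer or medium: HBSS assay buffer with HEPES and probenecid, pH 7.4; controls: vehicle acetylcholine curve and maximal acetylcholine response; schedule: dye loading 45–60 min at 37 °C, assay at 25 °C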
`Cn1cc(-c2ccc(CN3C(=O)C(=O)c4ccccc43)c(F)c2)cn1`: the result was inactive. The value for `Cc1cc(NC(=O)CS(=O)(=O)c2cn(Cc3cccc(-c4cn[nH]c4)c3)c3cc(F)cc(F)c23)no1` was “active”; that for `Cn1cc(-c2cc(F)c(CN3C(=O)C(=O)c4ccccc43)c(F)c2)cn1` was “inactive”; that for `Cc1cc(NC(=O)CS(=O)(=O)c2cn(Cc3cc(Br)ccc3F)c3ccccc23)no1` was “active”.
